Only some compounds are listed: those with a hit (about 2.7% of all), similar ones and a draw of the others.
NR1D1 modulator – modulators of human Rev-erb alpha DNA binding; Rev-erbα–FITC-DNA binding, fluorescence polarization, 90 min; activity, % at 10 µM; 370,000 compounds, 0.79% hits; AID 1259318;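 active means activity above about 14%, limit read from the data; passing the limit was not always enough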
MC4R ag barr – activates human MC4R beta-arrestin recruitment; U2OS MC4R beta-arrestin complementation, luminescence; percent of melanotan II response, DMSO zero; 360,000 compounds, 0.98% hits; AID 540308; activation, % at 8.9 µM;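 active means activation above a per-plate cutoff, the mean activation of sample wells on that plate plus 3 SD, cut at about 8% in these data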
NR2E3 ag-1 – agonists of human NR2E3 nuclear receptor; CHO-S Gal4-NCOR/VP16-NR2E3 two-hybrid, luciferase; 360,000 compounds, 0.35% hits; AID 602229; inhibition of corepressor binding, % at 3.98 µM;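 active means inhibition above the mean of all tested compounds plus 3 SD, cut at about 70% in these data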;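 further: higher means lower luciferase signal from less NR2E3 corepressor binding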
Target sequence (Q9Y5X4 whole entry, looked up, the tested form may be a part): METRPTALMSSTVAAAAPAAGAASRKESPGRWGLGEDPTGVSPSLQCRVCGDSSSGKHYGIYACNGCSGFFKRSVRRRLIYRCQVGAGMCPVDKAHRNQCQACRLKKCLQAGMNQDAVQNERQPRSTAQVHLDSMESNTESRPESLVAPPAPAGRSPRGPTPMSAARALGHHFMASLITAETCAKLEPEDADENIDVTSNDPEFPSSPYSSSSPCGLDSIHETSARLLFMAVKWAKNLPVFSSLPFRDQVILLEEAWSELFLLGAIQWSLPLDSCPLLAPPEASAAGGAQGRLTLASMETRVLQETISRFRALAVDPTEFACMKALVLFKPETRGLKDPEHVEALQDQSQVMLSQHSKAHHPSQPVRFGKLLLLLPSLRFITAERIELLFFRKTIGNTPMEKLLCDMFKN
MC4R antagonist – antagonists of human melanocortin 4 receptor (MC4R) | inhibition, % at 6.5 µM | 360,000 compounds, 0.48% hits | AID 540295 | MC4R-expressing cells, MTII-stimulated cAMP, LANCE TR-FRET;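 active means inhibition above its plate's cutoff, the mean of tested wells on that plate plus 3 SD, cut at about 29% in these data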
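Assay system: U2OS-MC4R stable cell line; Also added: Melanotan II; Technique: Eu-cAMP/anti-cAMP TR-FRET, emission 671 nm; Times: 30-min compound, 1-h challenge, 1-h detection, room temperature.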
PG9 binder – binds the HIV-1 gp120 antibody PG9. 360,000 compounds, 0.43% hits. inhibition, % at 6.7 µM. TR-FRET gp120-PG9 antibody binding; in the data active means inhibition above about 8.5%
NR2E3 ag-2 – activates human photoreceptor nuclear receptor NR2E3 | Q9Y5X4 | GST-NR2E3/biotin-RetCOR TR-FRET, 1536-well | inhibition of corepressor binding, % at 4.78 µM | 320,000 compounds, 0.12% hits | AID 2300;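 active means percent inhibition above the cutoff of mean plus 3 SD of all tested compounds, set per screening campaign, cut at about 20% in these data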
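System: GST-tagged NR2E3 plus biotinylated RetCOR corepressor; Buffer or medium: pH 7.5 Tris-based buffer; Probe or stimulus: RetCOR corepressor, biotinylated, 7 nM; Doses: compound at 4.8 µM, single dose; Schedule: 5 h incubation at 4 °C; Technique: time-resolved FRET; Evaluation: percent inhibition of TR-FRET ratio; Replication: one well per compound, singlicate testing.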
PG9 bind confirm – PG9 antibody binding, confirmed; TR-FRET PG9 antibody binding, biochemical; 1,500 compounds, 90% hits; AID 651571; shares compounds with PG9 binder; inhibition, % at 6.7 µM; in the data active means inhibition above about 9%
PGV04 counter – PGV04 control antibody binding, counter-screen; AID 651604; shares compounds with PG9 binder; 1,500 compounds, 95% hits; inhibition, % at 6.7 µM; TR-FRET PGV04 antibody-gp120 binding, biochemical; in the data active means inhibition above about 9.5%
PG9 bind DR – small molecules binding HIV-1 gp120 antibody PG9 | shares compounds with PG9 binder | TR-FRET PG9 antibody-gp120 binding inhibition | IC50, µM | 95 tested, under 10 active | AID 651848; in the data active means IC50 below about 10 µM
PGV04 DR counter – PGV04 binding, dose response counter-screen; shares compounds with PG9 binder; TR-FRET binding to control antibody PGV04; IC50, µM; 95 compounds, 20% hits
PG126 DR counter – PG126 binding, dose response counter-screen; shares compounds with PG9 binder; TR-FRET binding to antibody PG126, counterscreen; IC50, µM; 95 compounds, 20% hits
Of the large screens only hits and unclear results are named; the others gave an inactive call (follow-up assays come after a bar, where shown). Unless noted, no stated cut-off is given here; in the data, active means IC50 below about 9 µM; inactive means the rest.

c1ccc(Cc2nnc(Sc3ccccc3)c3ccccc23)cc1	PG9 binder 28.6 | PG9 bind confirm 28.7 | PGV04 counter 36.4
COc1ccc2cc(/C=N/NC(=O)CN(c3ccccc3OC)S(=O)(=O)c3ccccc3)c(Cl)nc2c1	none (no result: MC4R ag barr, NR2E3 ag-1, MC4R antagonist, NR2E3 ag-2)
CCOc1cc(OCC)cc(C(=O)NCc2ccco2)c1	PG9 binder 8.9 | PG9 bind confirm inactive | PGV04 counter inactive
COc1ccc(OC)c(N(CC(=O)NCCSCc2ccco2)S(=O)(=O)c2ccccc2)c1	none
CC1=CC(=C(C#N)C#N)C=C(C)N1Cc1ccc(Cl)cc1	PG9 binder 19.1 | PG9 bind confirm 23.6 | PGV04 counter 31.1
Cc1cc(NCCCN(C)C)n2c(nc3ccccc32)c1C#N	none
O=C(O)CCN1C(=O)c2ccc(NC(=O)c3cccs3)cc2C1=O	none
Cc1[nH]oc(=O)c1N=Nc1c(Cl)cccc1Cl	none
O=S1(=O)N[C@@H](Cc2ccccc2)COc2cccc(N3CCN(Cc4ccccc4F)CC3)c21	none (no result: MC4R ag barr, MC4R antagonist, NR2E3 ag-2)
COc1ccc(-c2ccc(NC(=O)c3ccc(Br)o3)cc2)nn1	PG9 binder 14.0 | PG9 bind confirm 13.5 | PGV04 counter 23.7
O=C(Nc1nc(-c2ccc(F)cc2)cs1)c1ccc(N2C(=O)CCC2=O)cc1	none
COCC1CCN(C(=O)CCc2nnc(C3(c4ccc(Cl)cc4)CCC3)o2)CC1	none
COc1cc(C(O)P(=O)(OC(C)C)OC(C)C)cc(OC)c1OC (centres undefined)	none
CCOC(=O)C1CCCN(C(=O)c2ccc3oc(Cc4ccccc4)nc3c2)C1 (centres undefined)	PG9 binder 12.0 | PG9 bind confirm inactive | PGV04 counter inactive
CC(=O)Nc1ccc(NC(=O)COc2ccc(-c3ccc(C#N)cc3)cc2)cc1	PG9 binder 9.0 | PG9 bind confirm 11.8 | PGV04 counter 17.6
CCc1ccccc1NC(=O)CNC(=O)CCc1nc2sc3c(c2c(=O)[nH]1)CCCC3	PG9 binder 19 | PG9 bind confirm 21 | PGV04 counter 38
Cn1nc2c3cc(F)ccc3n(Cc3ccc(F)cc3)cc-2c1=O	none
COC(=O)c1cc(NC(=O)c2ccc(-c3ccccc3)cc2)ccc1Cl	MC4R ag barr 9.3, PG9 binder 10 | PG9 bind confirm 13 | PGV04 counter 22
Cc1cc(NC(=O)CCC(=O)N(CC(=O)NC2CCCC2)Cc2ccc3c(c2)OCO3)no1	none
Nc1cc(Cl)ccc1C(=O)OCC(=O)NC1CCCCC1	PG9 binder 30 | PG9 bind confirm 29 | PGV04 counter 41
O=C(CCn1c(=O)oc2ccccc21)NCc1ccc2c(c1)OCO2	none
CN(CC(=O)Nc1ccc(F)cc1)C(=O)CCc1nc2sc3c(c2c(=O)[nH]1)CCCC3	PG9 binder 15 | PG9 bind confirm 13 | PGV04 counter 31
O=C(CCc1ccccc1)Nc1nc2ccc(S(=O)(=O)N3CCOCC3)cc2s1	PG9 binder 12 | PG9 bind confirm 22 | PGV04 counter 31
COc1ccc(CNC(=S)Nc2ccc3nc(N4CCN(C)CC4)cc(C)c3c2)cc1	none
O=[N+]([O-])c1ccccc1C(=Nc1ccccc1)c1c(O)cc(O)cc1O	none (no result: NR2E3 ag-2)
CCc1ccc(Nc2n[n+](-c3ccccc3)c(-c3ccc(N(CC)CC)cc3)s2)cc1	PG9 binder 9.7 | PG9 bind confirm 18 | PGV04 counter 11 | PG9 bind DR inactive | PGV04 DR counter inactive | PG126 DR counter inactive
O=C(Cn1cccc1C(=O)c1ccccc1)NCCc1ccc(Cl)cc1	PG9 binder 9.4 | PG9 bind confirm inactive | PGV04 counter 10.4
Cc1cc(C)cc(OC(=O)CS(=O)c2ccc(C(F)(F)F)cc2[N+](=O)[O-])c1 (centres undefined)	none
O=C(Nc1cccc(C(F)(F)F)c1)NC1CCCCC1	none
Cc1nc(SCC(=O)Nc2ccccc2Cl)c2c(C)c(C)sc2n1	PG9 binder 19 | PG9 bind confirm 12 | PGV04 counter 17
Cc1cccc(S(=O)(=O)Nc2cccc3c2C(=O)c2ccccc2-3)c1	PG9 binder 11 | PG9 bind confirm 15 | PGV04 counter 17
CC1CCC2(CC1)NC(=O)N(CC(=O)Nc1nc(-c3ccc(F)cc3)cs1)C2=O (centres undefined)	none
CCOC(=O)N1CCC(NC(=O)c2cc3sccc3n2CC)CC1	none
COc1ccc(-c2oc3ccc(N4CCOCC4)cc3c2/C=C/c2ccc(OC)c(OC)c2)cc1	PG9 binder 10.4 | PG9 bind confirm 15.3 | PGV04 counter 28.2
O=C1CCc2cc(S(=O)(=O)N3CCN(c4ccccc4)CC3)cc3c2N1CCC3	none
COc1ccc2c(-c3ccccc3)cc(SCC(=O)NC3CCS(=O)(=O)C3)nc2c1 (centres undefined)	PG9 binder 22.2 | PG9 bind confirm 16.0 | PGV04 counter 19.3
CC(=O)c1ccc(NC(=O)c2ccccc2Sc2ncnc3sc(C)c(C)c23)cc1	none
O=C(NC(=O)N1CCCC1)c1csnn1	none
COc1ccc2oc(=N)c(C(=O)Nc3ccccc3)cc2c1	PG9 binder 17.6 | PG9 bind confirm inactive | PGV04 counter 9.2
CCn1c(C(=O)NC2CCC(C)CC2)cc2sccc21 (centres undefined)	PG9 binder 11.0 | PG9 bind confirm inactive | PGV04 counter inactive
CC(=O)Nc1cccc(N=NN2CCOCC2)c1	none
COc1ccc(/C=C2\CCn3c2nc2cc(C(=O)O)ccc2c3=O)cc1	none
Nn1c(=S)[nH]c2sc3c(c2c1=O)CCCC3	PG9 binder 9.7 | PG9 bind confirm 10.1 | PGV04 counter 9.4 | PG9 bind DR inactive | PGV04 DR counter inactive | PG126 DR counter inactive
O=C(O)c1ccccc1CSc1nnc2c(n1)[nH]c1ccccc12	PG9 binder 11.0 | PG9 bind confirm 20.6 | PGV04 counter 24.1
CCc1cc2ccccc2nc1SCC(=O)Nc1cc(C)on1	PG9 binder 21.9 | PG9 bind confirm 22.1 | PGV04 counter 30.4
Cc1cc(NC(=O)c2cc(-c3ccccn3)nc3c(Cl)cccc23)no1	PG9 binder 33 | PG9 bind confirm 42 | PGV04 counter 62

High-throughput results deposited in PubChem BioAssay by several laboratories.
